In the library only some 2.4% were active in any assay of this set; here they are far more common.
ARNT TACC3 PPI: ARNT/TACC3 interaction disruption; Q9Y6A5; AlphaScreen His-ARNT PAS-B/GST-TACC3 binding, luminescence; TACC3 fragment carries E629A point mutation; inhibition, % at 9.99 µM; 0.66% of 390,000 active;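 active means mean inhibition of replicates at least 50% and at least half of replicates each reaching 50%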;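 further: 0% = complete ARNT plus TACC3 wells and 100% = ARNT alone without TACC3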
PGC1a acetyl inh: lowers PGC1a acetylation signal in U2OS cells | 0.17% of 350,000 active | inhibition, % at 15.6 µM | AlphaScreen anti-acetyl-lysine; with virally co-expressed GCN5 acetyltransferase;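 active means every replicate shows inhibition of at least 40%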;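 further: 0% = neutral control wells and 100% = positive control wells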
Ecoli rRNA inh: inhibitors of bacterial rRNA selective over humanized ribosomes; E. coli WT GFP vs humanized-ribosome RFP mutants, fluorescence, 24 h; hits give low values; DMSO median 0, no signal -100; GFP signal change (wild-type ribosome), % (concentration not given with the values); 1.6% of 350,000 active; AID 720706;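 active means significant combined selectivity score with lowered wild-type GFP, culture density cut under 30%, mutant RFP and density less affected; inactive means any of these conditions unmet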
S100A4 inh HTS: blocks human S100A4 binding to myosin IIA peptide. inhibition, % at 10.7 µM. 0.14% of 360,000 active. S100A4/TAMRA-MyoIIA peptide fluorescence polarization. AID 652163;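 active means mean inhibition of at least 70% across replicates, with every replicate also reaching that level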
Target sequence (P26447 whole entry, looked up): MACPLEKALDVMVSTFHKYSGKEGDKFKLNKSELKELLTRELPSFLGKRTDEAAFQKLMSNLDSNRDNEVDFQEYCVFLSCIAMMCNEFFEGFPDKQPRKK
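System – human S100A4 monomer protein, biochemical binding assay · Buffer or medium – Calcium-containing HEPES buffer, pH 7.2 · Timing – 5 min between mix addition and reading · Also added – TAMRA-labelled myosin IIA heavy-chain peptide probe, 5 nM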
ERAP1 inh: inhibitors of human ERAP1 aminopeptidase. Q9NZ08. recombinant ERAP1, Leu-AMC fluorescence, 60 min. inhibition, % at 10.7 µM. 0.15% of 340,000 active. AID 652197;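 active means mean replicate inhibition of at least 30%, or all replicates individually reaching that 30% level; inactive means mean below 30% and not every replicate reaching it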;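 further: 0% = neutral control wells and 100% = L-leucinethiol positive control wells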
CASP6 VEID inh: blocks human caspase-6 cleavage activity | AID 686996 | P55212 | 0.53% of 350,000 active | purified caspase-6, Z-VEID-R110 cleavage fluorescence | inhibition, % at 12.5 µM;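 active means mean inhibition across replicates at least about 35%, with every replicate also reaching that limit, limit read from the data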;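 further: 0% = median of neutral control wells and 100% = no fluorescence left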
Target sequence (P55212 24-179 limits assumed): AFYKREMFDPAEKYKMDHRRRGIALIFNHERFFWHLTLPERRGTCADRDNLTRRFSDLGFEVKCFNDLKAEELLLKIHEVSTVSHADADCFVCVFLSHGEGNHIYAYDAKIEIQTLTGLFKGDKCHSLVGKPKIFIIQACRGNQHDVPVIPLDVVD
Target sequence (P55212 194-293 limits assumed): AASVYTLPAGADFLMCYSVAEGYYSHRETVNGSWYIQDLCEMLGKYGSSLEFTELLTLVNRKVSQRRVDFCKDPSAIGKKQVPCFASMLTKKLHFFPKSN
* marks the source's active call; other numbers are inactive results; . = no result given; + = active, no number; ! = not confirmed by another sample.

SMILES	ARNT TACC3 PPI	PGC1a acetyl inh	Ecoli rRNA inh	S100A4 inh HTS	ERAP1 inh	CASP6 VEID inh
CC(=O)Nc1ccc(S(=O)(=O)NC2=C(N3CCN(C)CC3)C(=O)c3ccccc3C2=O)cc1	39	.	-1	0	0	44*
CO[C@@H]1CN(C)C(=O)c2cc(NC(=O)C3CCOCC3)ccc2OC[C@@H](C)N(C(=O)C2CCOCC2)C[C@H]1C	-5	.	2	47	-1	-2
Cc1[nH]c2ccccc2c1/C=C(\C#N)C(=O)NCC1CCCO1 (stereo unspecified)	6	.	-23*	2	-6	1
O=C(Nc1ccc(Cl)cc1)c1sccc1-n1cccc1	.	.	6	0	-3	1
COc1ccc(N2C(=O)[C@@H]3[C@H](C2=O)[C@H]2c4ccccc4C=CN2[C@@H]3C(C)=O)cc1	41	0	-4	-8	2	84*
CN1CCN(c2ccc(-c3cccc(NC(=O)COc4ccc(Cl)cc4)c3)nn2)CC1	-2	-11	-30*	-5	-5	2
COc1ccc(Nc2nc3ccc(OC)cc3s2)cc1	13	-12	-26*	-2	0	4
Cc1ccc(S(=O)(=O)N(C)C[C@H]2Oc3c(NC(=O)C4CCCCC4)cccc3C(=O)N([C@@H](C)CO)C[C@H]2C)cc1	12	.	.	-7	-6	-1
O=C(C[C@H]1C=C[C@@H](NS(=O)(=O)c2cccc(F)c2)[C@@H](CO)O1)NCc1ccc2c(c1)OCO2	.	8	2	2	3	-1
Cc1[nH][nH]c(=O)c1C(c1cc(Br)ccc1O)c1c(C)[nH][nH]c1=O	+	7	6	-13	-4	5
CN1C(=O)c2cc(NC(=O)c3ccccc3)ccc2OC[C@H]2O[C@H](CC(=O)NCC3CC3)CC[C@H]21	-6	-3	0	4	-1	-2
O=C(NNS(=O)(=O)c1ccc(Cl)cc1)c1cc(-c2ccccc2)nc2ccccc12	-3	-4	-31*	36	-2	-3
S=C(NC1CC1)SCc1ccco1	-3	18	16	-5	2	53*
Cc1ncc(CO)c(/C=N/NC(=O)c2ccccc2Br)c1O	61*	.	9	3	54*	-15
CN(C)C(=O)C[C@H]1CC[C@@H]2[C@H](COC[C@H](O)CN2CC2CCCCC2)O1	1	-8	3	6	-1	-1
COC(=O)C1=C(C)NC2=C(C(=O)CCC2)C1c1ccc(-c2ccsc2C(=O)OC)o1 (stereo unspecified)	38	.	-24*	6	-1	9
Cc1cc(NS(=O)(=O)c2ccc(Nc3nc(-c4ccc(C)c(C)c4)cs3)cc2)no1	3	.	.	.	.	.
Cc1ccsc1C(=O)N1CCc2ccccc2C1	.	.	-3	-2	-3	4
C[C@@H]1CCCCO[C@H](CN(C)S(C)(=O)=O)[C@H](C)CN([C@@H](C)CO)C(=O)c2cc(NS(=O)(=O)c3cn(C)cn3)ccc2O1	2	-6	-1	-2	-3	-1
C[C@H](CO)N1C[C@H](C)[C@H](CN(C)C(=O)Nc2ccccc2)Oc2ncccc2C1=O	4	11	5	11	49*	2
COc1cc2[nH]c(=S)nc(NCc3cccs3)c2cc1OC	15	-9	-24	-4	3	5
C[C@H](O)C#Cc1cnc2c(c1)C(=O)N([C@@H](C)CO)C[C@@H](C)[C@@H](CN(C)CC1CCOCC1)O2	-3	3	0	6	0	-3
O=C(Nc1cc(Cl)cc(Cl)c1)c1coc(=O)c(Br)c1	-4	2	.	-28	.	70*
O=C(NCC(c1ccc(F)cc1)N1CCOCC1)c1ccc([N+](=O)[O-])o1 (stereo unspecified)	-1	-9	-18*	1	-2	1
C[C@@H]1CCCCO[C@H](CN(C)C(=O)Nc2cccc3ccccc23)[C@H](C)CN([C@@H](C)CO)C(=O)c2cc(NC(=O)Cc3ccccc3)ccc2O1	7	-7	4	-3	0	-1
SMILES	ARNT TACC3 PPI	PGC1a acetyl inh	Ecoli rRNA inh	S100A4 inh HTS	ERAP1 inh	CASP6 VEID inh
O=C1OC(c2ccc(Cl)cc2)=N/C1=C\C=C\c1ccco1	-2	.	22	-7	2	64*
CC(C)CC#Cc1ccc([C@H]2[C@@H](CO)N3C(=O)CN(C(=O)NC4CCCC4)C[C@@H]23)cc1	.	.	-20	3	1	0
COCCNC(=S)N(CCc1c(C)[nH]c2ccc(Cl)cc12)Cc1cccs1	3	-13	-22*	-4	-1	0
COc1ccc(NS(=O)(=O)c2ccc(NC(=O)c3ccccc3)cc2)nn1	-1	10	-11	-3	-2	-8
O=C(NC(=S)Nc1nc(-c2cccc([N+](=O)[O-])c2)cs1)c1cc(Cl)ccc1Cl	.	5	4	-2	-2	4
COc1ccccc1C#Cc1ccc2c(c1)O[C@H](CN(C)C)[C@H](C)CN([C@@H](C)CO)S2(=O)=O	5	-20	3	-2	-1	3
CCN(CC)C(=O)c1sc2nc(-c3ccncc3)[nH]c(=O)c2c1C	.	0	.	.	.	.
CC(C)NC(=O)Nc1ccc2c(c1)C(=O)N([C@H](C)CO)C[C@H](C)[C@H](CN(C)S(=O)(=O)c1cn(C)cn1)OCCCC[C@H](C)O2	-1	-3	0	6	1	3
CSc1cccc(NC(=O)c2ccc(CN3CCc4ccccc4C3)cc2)c1	3	3	-23*	-13	-1	-2
COCCCn1c(C(=O)N2CCOCC2)cc2c(=O)n3ccccc3nc21	-10	1	1	-1	54*	-1
O=C(O)C[C@H]1CC[C@H]2[C@@H](COC[C@H](O)CN2S(=O)(=O)c2ccc(Oc3ccccc3)cc2)O1	-2	4	-3	-13	1	40*
N/C(=N\OC(=O)Nc1cccc(C(F)(F)F)c1)c1ccno1	4	14	-51*	0	0	1
NS(=O)(=O)c1cccc(NC(=O)c2cccc(-c3ccc(O)cc3)c2)c1	.	-12	-26*	-1	-1	0
O=C(COC(=O)/C=C/c1ccc(OC(F)F)cc1)NC1CCCCCCC1	3	.	9	-1	0	-1
C[C@H](CO)N1C[C@H](C)[C@@H](CN(C)C(=O)Nc2ccccc2)Oc2ccc(NC(=O)c3ccncc3)cc2C1=O	9	5	5	-9	65*!	3
COc1ccc(C#Cc2ccc3c(c2)[C@H]2[C@H](CCN2C(=O)C2CCC2)[C@@H](CO)N3)cc1	.	-9	-2	5	2	1
CC(=O)c1coc2c1cc(O)c1ccccc12	0	-63	.	.	.	.
O=C(Nc1nnc(Cc2c[nH]c3ccccc23)s1)c1ccc(Cl)cc1Cl	-1	.	-50	-1	1	58*
NNC(=O)c1ccc(COc2ccc3ccccc3c2)o1	-3	.	-25*	-22	-1	5
COC(=O)C1=C(C)N(Cc2ccccc2)C(=S)NC1c1cccc(OC)c1 (stereo unspecified)	.	.	-29*	0	3	-3
O=C(C[C@@H]1CC[C@@H]2[C@H](COC[C@H](O)CN2S(=O)(=O)c2ccc(F)cc2)O1)N[C@@H]1CCN(Cc2ccccc2)C1	10	2	-2	7	0	-2
CCn1c(C)nc2cc(C(=O)NNC(=S)Nc3ccccc3OC)ccc21	.	.	-20*	-11	4	0

Source: PubChem BioAssay (Broad Institute)
